Drawing on ChEMBL document CHEMBL3351368, “Biphenyl-4-carboxylic acid [2-(1H-indol-3-yl)-ethyl]-methylamide (CA224), a nonplanar analogue of fascaplysin, inhibits Cdk4 and tubulin polymerization: evaluation of in vitro and in vivo anticancer activity” (J Med Chem, 2014), this text covers Activity, inhibition and solubility for one molecule.

In brackets after ≈: the same amount, converted by molar mass. Activity calls are given as the source filed them. No cut-off for these calls is given here.

One data set relates to Mus musculus. Briefly: Toxicity in human HCT116 cells xenografted in SCID mouse at 100 mg/kg, ip relative to untreated control. In kind it is organism-based, HCT-116. The arrangement: dose 100 mg/kg, route intraperitoneal. The settings on record: in vivo. In outline: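 SCID male mice, 18-25 g, 6-8 weeks old, received 6.6 × 10^6 HCT-116 cells subcutaneously on the dorsal side. Randomized into groups of 7 at 4-6 mm tumors (about 5 days), then dosed intraperitoneally for 9 consecutive days. Tumor size recorded every 2-5 days, weight = L×W²×0.5; %GI = 100 − %T/C. Body weight taken daily relative to start; Student t-test.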

The target in another data set is CYP2C9 (Homo sapiens, UniProt P11712). Briefly: Inhibition of human recombinant CYP2C9 at 10 uM. Format: ADME.
The target in data set [1] is Epidermal growth factor receptor (Homo sapiens) (UniProt P00533). Briefly: Inhibition of human EGFR assessed as enzyme activity at 10 uM.
Data set [2] is described as follows: Anticancer activity against p53 null, pRb+ human Calu1 cells assessed as reduction in colony formation efficiency at 3 uM after 24 hrs by visual count/crystal violet staining method. Format: functional. As to conditions: Calu-1, 24 h. In outline:
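Long-term survival assay. A549 and Calu-1 cells treated with a range of concentrations, colonies counted, efficiency expressed as percent of colonies versus untreated cultures. Means and standard deviations of three independent experiments.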

Data set [3] relates to A549. Briefly: Reduction cyclin B1 level in p53+, pRb+ human A549 cells at IC50 concentration after 24 hrs by Western blot analysis. Background: A western blot detects proteins with antibodies after separation by electrophoresis.
The nature of data set [4]: Cell cycle arrest in mouse BNL-SVA.8 cells assessed as accumulation of cells at subG1 phase at IC50 concentration after 48 hrs by flow cytometry (reference value: 0%). Format: functional. The procedure, abridged:
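Normal (BNL CL2) and SV40 large T-antigen transformed (BNL SV A.8) mouse embryonic hepatic cells were treated at IC50 or IC70 concentration for 48 h. Analysis was by FACS, with apoptosis taken as % cells in the sub-G1 peak. Untreated cells served as control.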

In data set [5] the target is Serine/threonine-protein kinase PLK3 (Homo sapiens) (UniProt Q9H4B4). Briefly: Inhibition of human Plk3 assessed as enzyme activity at 10 uM.
The nature of data set [6]: Cell cycle arrest in SV-40 large T-antigen transformed human WI38 cells assessed as accumulation of cells at subG1 phase by flow cytometry. In kind it is functional, cell-based. As to conditions: WI-38. Background: In flow cytometry, cells or beads pass a laser one at a time.
A further data set concerns LS174T. Kind of data set: Increase in p27 level in p53+, pRb+ human LS 174T cells at IC50 concentration after 24 hrs by Western blot analysis.
Data set [7] has as its system A549. Kind of data set: Increase in p27 level in p53+, pRb+ human A549 cells at IC50 concentration after 24 hrs by Western blot analysis.
The test system of data set [8] is A549. Briefly: Cell cycle arrest in human A549 cells assessed as accumulation of cells at S phase at IC50 concentration after 24 hrs by flow cytometry (reference value: 29%). In kind it is functional.
A short description of data set [9]: Solubility in phosphate buffered saline. Format: physicochemical.

Epidermal growth factor receptor (Homo sapiens), sequence (P00533 whole entry): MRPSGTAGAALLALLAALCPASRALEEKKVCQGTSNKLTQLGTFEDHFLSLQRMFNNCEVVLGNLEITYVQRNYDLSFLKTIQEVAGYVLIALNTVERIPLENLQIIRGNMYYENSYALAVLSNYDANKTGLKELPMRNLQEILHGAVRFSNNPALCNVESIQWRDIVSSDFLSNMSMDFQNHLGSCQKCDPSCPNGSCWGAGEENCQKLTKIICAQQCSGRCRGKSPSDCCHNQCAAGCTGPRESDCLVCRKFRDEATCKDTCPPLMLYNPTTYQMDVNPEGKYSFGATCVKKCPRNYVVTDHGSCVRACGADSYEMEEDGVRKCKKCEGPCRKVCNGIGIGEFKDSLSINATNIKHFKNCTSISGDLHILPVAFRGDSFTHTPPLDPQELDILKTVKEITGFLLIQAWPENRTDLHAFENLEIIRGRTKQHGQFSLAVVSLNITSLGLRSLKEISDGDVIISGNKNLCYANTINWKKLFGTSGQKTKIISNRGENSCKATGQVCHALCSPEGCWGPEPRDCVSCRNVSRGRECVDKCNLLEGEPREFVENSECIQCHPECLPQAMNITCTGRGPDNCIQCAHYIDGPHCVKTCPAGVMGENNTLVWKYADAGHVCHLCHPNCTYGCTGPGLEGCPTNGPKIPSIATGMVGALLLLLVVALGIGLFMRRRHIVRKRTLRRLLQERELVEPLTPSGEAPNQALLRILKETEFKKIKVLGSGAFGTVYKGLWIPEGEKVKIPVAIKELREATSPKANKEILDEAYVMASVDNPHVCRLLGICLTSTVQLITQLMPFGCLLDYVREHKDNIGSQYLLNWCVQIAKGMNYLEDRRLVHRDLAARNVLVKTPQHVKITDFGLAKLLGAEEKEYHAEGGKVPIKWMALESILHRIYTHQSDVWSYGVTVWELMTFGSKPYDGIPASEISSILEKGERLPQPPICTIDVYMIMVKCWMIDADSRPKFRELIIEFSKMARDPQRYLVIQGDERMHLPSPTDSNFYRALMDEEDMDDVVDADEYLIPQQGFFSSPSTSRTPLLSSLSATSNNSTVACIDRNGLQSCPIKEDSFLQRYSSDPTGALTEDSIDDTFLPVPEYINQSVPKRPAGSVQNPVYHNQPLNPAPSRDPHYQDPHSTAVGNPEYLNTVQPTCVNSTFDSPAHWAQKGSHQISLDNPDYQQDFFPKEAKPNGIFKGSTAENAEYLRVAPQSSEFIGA
Serine/threonine-protein kinase PLK3 (Homo sapiens), sequence (Q9H4B4 whole entry, looked up): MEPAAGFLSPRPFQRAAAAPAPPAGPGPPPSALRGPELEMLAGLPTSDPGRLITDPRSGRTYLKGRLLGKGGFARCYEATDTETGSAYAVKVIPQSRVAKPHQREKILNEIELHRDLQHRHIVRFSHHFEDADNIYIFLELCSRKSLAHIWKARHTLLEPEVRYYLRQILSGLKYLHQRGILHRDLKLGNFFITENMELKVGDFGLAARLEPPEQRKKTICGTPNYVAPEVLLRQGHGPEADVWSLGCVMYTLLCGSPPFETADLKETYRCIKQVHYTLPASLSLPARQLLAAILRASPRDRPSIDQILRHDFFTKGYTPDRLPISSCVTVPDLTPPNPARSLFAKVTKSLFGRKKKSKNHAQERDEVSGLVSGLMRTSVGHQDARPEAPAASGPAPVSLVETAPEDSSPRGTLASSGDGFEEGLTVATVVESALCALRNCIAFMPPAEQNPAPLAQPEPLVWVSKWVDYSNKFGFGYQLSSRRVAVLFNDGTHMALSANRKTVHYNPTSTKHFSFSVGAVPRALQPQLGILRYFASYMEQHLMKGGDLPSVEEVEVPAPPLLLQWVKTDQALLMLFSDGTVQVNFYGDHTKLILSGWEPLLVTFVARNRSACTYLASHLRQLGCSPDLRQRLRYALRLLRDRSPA
CYP2C9, sequence (P11712 whole entry): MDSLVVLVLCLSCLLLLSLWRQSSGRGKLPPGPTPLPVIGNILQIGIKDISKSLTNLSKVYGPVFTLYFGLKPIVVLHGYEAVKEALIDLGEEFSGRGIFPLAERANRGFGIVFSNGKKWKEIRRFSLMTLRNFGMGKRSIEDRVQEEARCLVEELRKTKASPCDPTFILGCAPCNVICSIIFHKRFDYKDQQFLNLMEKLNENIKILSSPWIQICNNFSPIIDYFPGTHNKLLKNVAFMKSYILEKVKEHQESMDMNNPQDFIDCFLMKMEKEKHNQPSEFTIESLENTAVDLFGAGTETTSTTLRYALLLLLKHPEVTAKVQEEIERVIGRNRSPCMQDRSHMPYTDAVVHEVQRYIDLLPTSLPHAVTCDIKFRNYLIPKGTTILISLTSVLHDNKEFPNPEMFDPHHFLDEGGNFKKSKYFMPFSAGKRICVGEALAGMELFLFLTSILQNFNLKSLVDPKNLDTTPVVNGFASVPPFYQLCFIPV

With `CN(CCc1c[nH]c2ccccc12)C(=O)c1ccc(-c2ccccc2)cc1`, the Activity entry is recorded as “Non-toxic” in the data set with Mus musculus, 31% in data set [4] and 4% in the data set on A549 [8]. Further, the inhibition – broadly, the change of the read-out against control, counted positive when it falls – at 10 µM on CYP2C9 was 51%. In addition, the inhibition entry in data set [1] and in data set [5] was “inactive” in each case. Besides, the inhibition at 3 µM in data set [2] came to 50%. Further, the inhibition entry in the data set on A549 [3] is “Active”. The result (in [6]; with LS174T; with A549 [7]) was Active. Besides, the solubility (commonly how much of the substance goes into solution per volume) in [9] came to 125 µg/mL (≈ 353 µM).
